In ChEMBL document CHEMBL4351020, “Application of hydrazino and hydrazido linkers to connect benzenesulfonamides with hydrophilic/phobic tails for targeting the middle region of human carbonic anhydrases active site: Selective inhibitors of hCA IX” (Eur J Med Chem, 2019):

What was measured:
Carbonic anhydrase 1 = Carbonic anhydrase 1 (Homo sapiens, UniProt P00915); experiment: Inhibition of human recombinant carbonic anhydrase 1 expressed in Escherichia coli by stopped flow CO2 hydration assay
Carbonic anhydrase 2 = Carbonic anhydrase 2 (Homo sapiens, UniProt P00918); experiment: Inhibition of human recombinant carbonic anhydrase 2 expressed in Escherichia coli by stopped flow CO2 hydration assay
Carbonic anhydrase 9 = Carbonic anhydrase 9 (Homo sapiens, UniProt Q16790)
MCF7 [1] = experiment: Antiproliferative activity against human MCF7 cells measured after 48 hrs under hypoxia condition by MTT assay; type: functional, cell-based; details: MCF7, 48 h
Summary of the method: (§1)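 MCF-7 (ATCC) grown in DMEM with 10% heat-inactivated FBS, 1% L-glutamine (2.5 mM), HEPES (10 mM), 50 µg/mL gentamycin, at 37 C, 5% CO2. Hypoxia induced chemically with CoCl2 (100 µM); normoxic cells without it. Viability by MTT colorimetric assay after 48 h exposure; IC50 is the concentration giving 50% growth inhibition relative to untreated controls.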

MCF7 [2] = experiment: Antiproliferative activity against human MCF7 cells measured after 48 hrs under normoxia condition by MTT assay; type: functional, cell-based; details: MCF7, 48 h; summary of the method: as §1
MCF7 [3] = experiment: Induction of cell cycle arrest in human MCF7 cells assessed as accumulation at Pre-G1 phase at IC50 after 24 hrs by propidium iodide staining based flow cytometric analysis (reference value: 1.89%); type: functional
MCF7 [4] = experiment: Induction of cell cycle arrest in human MCF7 cells assessed as accumulation at G0/G1 phase at IC50 after 24 hrs by propidium iodide staining based flow cytometric analysis (reference value: 56.27%); type: functional
MCF7 [5] = experiment: Induction of cell cycle arrest in human MCF7 cells assessed as accumulation at S phase at IC50 after 24 hrs by propidium iodide staining based flow cytometric analysis (reference value: 41.36%); type: functional
MCF7 [6] = experiment: Induction of cell cycle arrest in human MCF7 cells assessed as accumulation at G2/M phase at IC50 after 24 hrs by propidium iodide staining based flow cytometric analysis (reference value: 2.37%); type: functional
MCF7 [7] = experiment: Induction of apoptosis in human MCF7 cells assessed as early apoptotic cells by Annexin V-FITC/propidium iodide staining based flow cytometry (reference value: 1.05%); type: functional
MCF7 [8] = experiment: Induction of apoptosis in human MCF7 cells assessed as late apoptotic cells by Annexin V-FITC/propidium iodide staining based flow cytometry (reference value: 0.49%); type: functional
MCF7 [9] = experiment: Induction of apoptosis in human MCF7 cells assessed as necrotic cells by Annexin V-FITC/propidium iodide staining based flow cytometry (reference value: 0.35%); type: functional
MCF7 [10] = experiment: Induction of apoptosis in human MCF7 cells assessed as total apoptotic cells by Annexin V-FITC/propidium iodide staining based flow cytometry (reference value: 1.54%); type: functional

Carbonic anhydrase 1, sequence (P00915 whole entry): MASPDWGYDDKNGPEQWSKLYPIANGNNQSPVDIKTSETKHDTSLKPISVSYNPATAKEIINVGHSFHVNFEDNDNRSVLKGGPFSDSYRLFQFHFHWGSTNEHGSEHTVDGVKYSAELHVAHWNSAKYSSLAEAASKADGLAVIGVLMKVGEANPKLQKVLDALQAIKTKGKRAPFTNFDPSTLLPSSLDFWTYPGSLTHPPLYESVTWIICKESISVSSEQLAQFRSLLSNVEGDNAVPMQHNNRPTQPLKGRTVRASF

Structure (SMILES) | Ki (Carbonic anhydrase 1) [nM] | Ki (Carbonic anhydrase 2) [nM] | Ki (Carbonic anhydrase 9) [nM] | further results
NS(=O)(=O)c1ccc(N/N=C/c2ccc(-n3nnc4ccccc43)cc2)cc1 | 240 | 94.6 | 46.3 | –
NS(=O)(=O)c1ccc(C(=O)N/N=C/c2ccc(N3CCOCC3)cc2)cc1 | 175 | 15.6 | 8.6 | –
NS(=O)(=O)c1ccc(C(=O)N/N=C/c2ccc(-n3nnc4ccccc43)cc2)cc1 | 357 | 62.3 | 23.7 | –
C/C(=N\Nc1ccc(S(N)(=O)=O)cc1)c1ccc(N2CCCCC2)cc1 | 111 | 69.2 | 7.2 | –
C/C(=N\Nc1ccc(S(N)(=O)=O)cc1)c1ccc(N2CCCC2)cc1 | 95.4 | 57.7 | 18.3 | –
C/C(=N\Nc1ccc(S(N)(=O)=O)cc1)c1ccc(N2CCOCC2)cc1 | 149 | 65.6 | 8.9 | –
C/C(=N\NC(=O)c1ccc(S(N)(=O)=O)cc1)c1ccc(N2C(=O)c3c(Cl)c(Cl)c(Cl)c(Cl)c3C2=O)cc1 | – | – | 17.3 | –
C/C(=N\Nc1ccc(S(N)(=O)=O)cc1)c1ccc(N2CCN(C)CC2)cc1 | 266 | 89.5 | 2 | IC50 (MCF7 [1]): 17300 nM; IC50 (MCF7 [2]): 7720 nM
NS(=O)(=O)c1ccc(N/N=C/c2ccc(-n3ccnc3)cc2)cc1 | 76.8 | 17.9 | 14.6 | –
NS(=O)(=O)c1ccc(C(=O)N/N=C/c2ccc(-n3ccnc3)cc2)cc1 | 130 | 8.2 | 10.1 | IC50 (MCF7 [1]): 8530 nM; IC50 (MCF7 [2]): 3320 nM; Activity (MCF7 [3]): 19.36%; Activity (MCF7 [4]): 36.49%; Activity (MCF7 [5]): 29.66%; Activity (MCF7 [6]): 33.85%; Activity (MCF7 [7]): 4.29%; Activity (MCF7 [8]): 11.93%; Activity (MCF7 [9]): 3.14%; Activity (MCF7 [10]): 16.22%

Further lines, with some results ahead:

Ki (Carbonic anhydrase 1) [nM] | Ki (Carbonic anhydrase 2) [nM] | Ki (Carbonic anhydrase 9) [nM] | Structure (SMILES) | further results
101 | 24 | 20.9 | NS(=O)(=O)c1ccc(N/N=C/c2ccc(N3CCCCC3)cc2)cc1 | –
153 | 9.3 | 3.3 | NS(=O)(=O)c1ccc(C(=O)N/N=C/c2ccc(N3CCCCC3)cc2)cc1 | –
347 | 12.5 | 3.1 | NS(=O)(=O)c1ccc(C(=O)N/N=C/c2ccc(N3CCCC3)cc2)cc1 | –
96.2 | 29.9 | 19.4 | NS(=O)(=O)c1ccc(N/N=C/c2ccc(N3CCCC3)cc2)cc1 | –
87.4 | 34.5 | 16.5 | NS(=O)(=O)c1ccc(N/N=C/c2ccc(N3CCOCC3)cc2)cc1 | –
